Measured values from ChEMBL document CHEMBL4715734, “Discovery of the Potent and Selective M1 PAM-Agonist N-[(3R,4S)-3-Hydroxytetrahydro-2H-pyran-4-yl]-5-methyl-4-[4-(1,3-thiazol-4-yl)benzyl]pyridine-2-carboxamide (PF-06767832): Evaluation of Efficacy and Cholinergic Side Effects” (J Med Chem, 2016).
Where a chain is given by its changes, count along the chain named. The source made the active and inactive calls. No cut-off for these calls is given here.

How the values were obtained:
[1] = target: T1, Muscarinic acetylcholine receptor M1 (Homo sapiens, UniProt P11229); test: Partial agonist activity at human muscarinic M1 receptor stably expressed in CHO cells assessed as increase in intracellular calcium level measured after 10 mins by Fluo-8AM dye based FLIPR TETRA method; format: functional, cell-based
T1 sequence (P11229 whole entry): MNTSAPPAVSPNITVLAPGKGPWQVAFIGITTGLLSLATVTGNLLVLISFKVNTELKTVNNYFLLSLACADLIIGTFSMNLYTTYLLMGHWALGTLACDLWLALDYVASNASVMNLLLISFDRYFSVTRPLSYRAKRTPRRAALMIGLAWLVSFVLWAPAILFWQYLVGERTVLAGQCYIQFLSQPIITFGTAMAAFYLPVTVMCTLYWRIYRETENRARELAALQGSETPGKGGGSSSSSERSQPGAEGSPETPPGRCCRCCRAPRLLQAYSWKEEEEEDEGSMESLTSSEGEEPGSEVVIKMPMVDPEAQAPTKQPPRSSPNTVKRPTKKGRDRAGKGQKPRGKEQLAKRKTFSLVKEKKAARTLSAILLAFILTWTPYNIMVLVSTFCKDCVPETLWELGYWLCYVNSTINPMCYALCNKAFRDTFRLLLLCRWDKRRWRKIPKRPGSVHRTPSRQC

Rattus norvegicus = test: Reversal of scopolamine-induced memory impairment in Wistar rat model at 0.32 mg/kg, po administered 15 min before training followed by 30 mins later administration with scopolamine measured after 24 hrs by Morris water maze test
[2] = Unbound brain concentration in […] in Sprague-Dawley rat model at 0.32 mg/kg, sc measured after 1.67 hrs; format: ADME, organism-based; details: in vivo
Procedure, shortened: (§1)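 Randomly selected animals (N=2/dose) at the end of the rat PPI study, T = 1.67 h. Dosed subcutaneously as a suspension in 0.5% methylcellulose in water. Plasma and brain concentrations were averaged.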

[3] = Unbound brain concentration in scopolamine-induced Wistar rat model at 0.1 mg/kg, po measured after 1 hr; format: ADME, organism-based; details: in vivo
[4] = fCmax in rat at 10 mg/kg, po administered for 14 days; format: ADME, organism-based; details: in vivo, 336 h, time 14 day
Procedure, shortened: (§2)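 2-week repeat oral dosing in rats, 0.5% methylcellulose formulation; N=4/sex/dose; doses 3, 10, 30 (males)/15 (females) mg/kg; unbound exposures reported per dose and sex.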

[5] = fCmax in dog at 15 mg/kg, po using spray-dried dispersion formulation; format: ADME, organism-based, Canis lupus familiaris; details: in vivo
[6] = Toxicity in dog assessed as salivation at 3 mg/kg, po using spray-dried dispersion formulation; format: organism-based, Canis lupus familiaris; details: in vivo
[7] = Half life in dog at 0.5 mg/kg, po or 0.1 mg/kg, iv; format: ADME, organism-based, Canis lupus familiaris; details: in vivo
[8] = Unbound brain concentration in scopolamine-induced Wistar rat model at 1 mg/kg, po measured after 1 hr; format: ADME, organism-based; details: in vivo
[9] = Unbound plasma concentration in […] in Sprague-Dawley rat model at 0.32 mg/kg, sc measured after 1.67 hrs; format: ADME, organism-based; details: in vivo; procedure, shortened: as §1
[10] = Fraction unbound in C57BL/6 mouse plasma; format: ADME, cell-free
[11] = fAUC (0 to 24 hrs) in rat at 3 mg/kg, po administered for 14 days; format: ADME, organism-based; details: in vivo, 336 h, time 14 day; procedure, shortened: as §2
[12] = Toxicity in male Beagle dog assessed as change in CV end points at 0.3 mg/kg, po by telemetry; format: organism-based, Canis lupus familiaris; details: in vivo
Procedure, shortened: (§3)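 Crossover telemetry study in dogs at three oral doses (0.3, 1 and 3 mg/kg), N=4. Endpoints were blood pressure, maximum systolic left ventricular pressure, LV +dP/dt max, activity, heart rate, and RR, QT and QTc intervals, followed up to 9 h post dose.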

[13] = Unbound brain concentration in amphetamine-induced C57BL/6J mouse model of hyperlocomotion at 1 mg/kg, sc measured after 1 hr; format: ADME, organism-based; details: in vivo
Procedure, shortened: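 Satellite PK animals from the mouse aLMA study, N=2/dose. Dosed subcutaneously with a solution in 5/15/80 DMSO/Solutol/water. Plasma and brain were sampled at T = 1 h.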

[14] = Positive allosteric modulation of muscarinic M2/M3 receptor in Hartley guinea pig ileum assessed as increase in donepezil-induced stimulation of contraction; format: tissue-based; details: Cavia porcellus
Procedure, shortened: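 PAM mode used guinea pig ileum in a tissue bath. Contraction concentration–response curves were run in the presence of an EC20 of donepezil, with or without atropine.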

[15] = Toxicity in dog assessed as emesis at 5 mg/kg, po using spray-dried dispersion formulation; format: organism-based, Canis lupus familiaris; details: in vivo
Procedure, shortened: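 Dogs received single escalating oral doses as a spray-dried dispersion (10% drug loading with HPMCAS-M). The dispersion was suspended in 0.5 wt% methylcellulose/0.5 wt% HPMCAS in 20 mM tris buffer, pH 7.4. One dog per sex per dose was used, and clinical signs were recorded.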

[16] = Ratio of fAUC in dog brain to plasma; format: ADME, cell-free, Canis lupus familiaris; details: brain and plasma, read-out: Ratio AUC
[17] = target: T2, Muscarinic acetylcholine receptor M1 (Rattus norvegicus) (UniProt P08482); test: Positive allosteric modulation of muscarinic M1 receptor in Sprague-Dawley rat hippocampal slice assessed as increase in carbachol-induced CA1 spiked rates by electrophysiological analysis; details: filed as positive allosteric modulator
T2 sequence (whole entry): T1 sequence (P11229 whole entry) with A5V, T254S, P309S, R320K, A337G, I413V

[18] = target: T2, Muscarinic acetylcholine receptor M1 (Rattus norvegicus); test: Agonist activity at muscarinic M1 receptor in Sprague-Dawley rat hippocampal slice assessed as increase in CA1 spiked rates by electrophysiological analysis; details: filed as agonist
[19] = Toxicity in dog assessed as induction of loose stool at 0.3 mg/kg, po using spray-dried dispersion formulation; format: organism-based, Canis lupus familiaris; details: in vivo
[20] = target: Dual 3',5'-cyclic-AMP and -GMP phosphodiesterase 11A (Homo sapiens, UniProt Q9HCR9); test: Inhibition of PDE11A4 (unknown origin)
[21] = Unbound brain concentration in […] in Sprague-Dawley rat model at 3.2 mg/kg, sc measured after 1.67 hrs; format: ADME, organism-based; details: in vivo; procedure, shortened: as §1
[22] = Toxicity in male Beagle dog assessed as decrease in QT interval at 3 mg/kg, po administered as single dose observed upto 9 hrs post last dose by telemetry; format: organism-based, Canis lupus familiaris; details: in vivo; procedure, shortened: as §3
[23] = Unbound plasma concentration in CD-1 mouse at 10 mg/kg, sc measured after 2 hrs by LC-MS/MS analysis; format: ADME, organism-based; details: in vivo

Chain of Dual 3',5'-cyclic-AMP and -GMP phosphodiesterase 11A (Q9HCR9 whole entry): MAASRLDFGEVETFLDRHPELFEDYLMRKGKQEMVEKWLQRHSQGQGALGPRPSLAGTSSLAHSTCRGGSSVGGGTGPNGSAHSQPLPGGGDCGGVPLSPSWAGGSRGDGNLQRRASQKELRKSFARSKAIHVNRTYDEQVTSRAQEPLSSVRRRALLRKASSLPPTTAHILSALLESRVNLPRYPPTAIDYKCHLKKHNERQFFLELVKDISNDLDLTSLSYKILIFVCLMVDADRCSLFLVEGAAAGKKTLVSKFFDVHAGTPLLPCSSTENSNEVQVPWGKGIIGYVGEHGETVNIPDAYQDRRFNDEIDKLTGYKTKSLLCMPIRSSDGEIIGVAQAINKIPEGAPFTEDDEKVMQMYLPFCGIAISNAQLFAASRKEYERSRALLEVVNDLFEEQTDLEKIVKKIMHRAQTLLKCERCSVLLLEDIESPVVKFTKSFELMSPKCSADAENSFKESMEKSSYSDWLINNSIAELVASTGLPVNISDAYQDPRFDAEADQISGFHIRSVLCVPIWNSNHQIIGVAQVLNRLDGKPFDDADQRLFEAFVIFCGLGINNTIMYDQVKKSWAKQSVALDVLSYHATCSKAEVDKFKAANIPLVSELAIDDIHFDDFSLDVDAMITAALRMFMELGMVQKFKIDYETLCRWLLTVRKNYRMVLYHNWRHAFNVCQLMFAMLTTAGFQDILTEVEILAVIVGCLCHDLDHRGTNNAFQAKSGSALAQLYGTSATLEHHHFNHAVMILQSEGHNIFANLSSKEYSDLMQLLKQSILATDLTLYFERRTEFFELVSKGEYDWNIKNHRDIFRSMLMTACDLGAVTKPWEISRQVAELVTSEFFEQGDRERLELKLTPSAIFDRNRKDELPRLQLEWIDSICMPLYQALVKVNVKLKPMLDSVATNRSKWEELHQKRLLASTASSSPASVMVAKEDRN

EC50 [1]: ≥ 3.9 µM | Drug uptake(free) [2]: 4.3 nM | Drug uptake(free) [3]: 0.31 nM | fCmax [4]: 562 nM | fCmax [5]: 1050 nM | half-life [7]: 5.17 h | Drug uptake(free) [8]: 6.7 nM | Cp(f) [9]: 11.9 nM | Fu [10]: 2.9% | fAUC [11]: 1.856 µM·h | Drug uptake(free) [13]: 18.5 nM | EC50 [14]: 0.082 µM | Kp uu [16]: 0.3 | Activity [17]: Dose-dependent effect | Activity [18]: Dose-dependent effect | IC50 [20]: 4.94 µM | Drug uptake(free) [21]: 44.4 nM | Cp(f) [23]: 574 nM
SMILES: Cc1cnc(C(=O)N[C@H]2CCOC[C@@H]2O)cc1Cc1ccc(-c2cscn2)cc1
Activity (Rattus norvegicus): Active | Activity [6]: Toxic | Activity [12]: Non-Toxic | Activity [15]: Toxic | Activity [19]: Toxic | Activity [22]: Toxic
